In ChEMBL document CHEMBL1140117, “Structure-activity relationship studies for the peptide portion of the bladder epithelial cell antiproliferative factor from interstitial cystitis patients” (2008):
Non-standard residues stand in square brackets, D forms with d. Residues, ends and D or L forms follow the SMILES beside them. *: point of attachment. X1 = CC(=O)N[C@@H]1[C@@H](O[C@@H]2O[C@H](CO)[C@H](O)[C@H](O)[C@H]2O)[C@@H](O)[C@@H](CO)O[C@@H]1*; NMeA = CN[C@@H](C)C(=O)O

Test: Antiproliferative activity against human bladder epithelial cells assessed as inhibition of [3H]thymidine incorporation after 48 hrs relative to as-APF
Assay type: functional, Epithelial cell
Design: scale not given: the % may be the effect or the level left
Outline: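 Primary normal human bladder epithelial cells, explanted from cystoscopy biopsies, plated at 1.5 × 10⁴ cells/well in MEM with 10% heat-inactivated FBS. Congeners dissolved in acetonitrile/water (1:1), added in serum-free MEM in 10-fold dilutions up to the 25 µM assay cutoff. Incubated 48 h at 37 °C, 5% CO₂. ³H-thymidine uptake counted on filters. Activity expressed relative to the standard control run on each plate. Triplicates, at least two runs, ANOVA.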

In the case of `CC(=O)N[C@H]1[C@@H](OC[C@H](N)C(=O)N[C@@H](CC(C)C)C(=O)N2CCC[C@H]2C(=O)N[C@@H](C)C(=O)N[C@@H](C)C(=O)N[C@H](C(=O)N[C@H](C(=O)N[C@H](C(=O)N[C@@H](C)C(=O)O)C(C)C)C(C)C)C(C)C)O[C@H](CO)[C@H](O)[C@@H]1O[C@@H]1O[C@H](CO)[C@H](O)[C@H](O)[C@H]1O` (H-S(X1)LPAAVVVA-OH), the Activity is reported as 1%.
For `CC(=O)N[C@H]1[C@@H](O[C@H](C)[C@H](N)C(=O)N[C@H](C(=O)N(C)[C@@H](C)C(=O)N[C@@H](C)C(=O)N[C@@H](C)C(=O)N[C@H](C(=O)N[C@H](C(=O)N[C@H](C(=O)N[C@@H](C)C(=O)O)C(C)C)C(C)C)C(C)C)C(C)C)O[C@H](CO)[C@H](O)[C@@H]1O[C@@H]1O[C@H](CO)[C@H](O)[C@H](O)[C@H]1O` (H-T(X1)V[NMeA]AAVVVA-OH), the Activity was 0.05%.
`CC(=O)N[C@H]1[C@@H](O[C@H](C)[C@H](N)C(=O)N[C@H](C(=O)N2CCC[C@H]2C(=O)N[C@@H](C)C(=O)N[C@@H](C)C(=O)N[C@H](C(=O)N[C@H](C(=O)N[C@H](C(=O)N[C@@H](CC(C)C)C(=O)O)C(C)C)C(C)C)C(C)C)C(C)C)O[C@H](CO)[C@H](O)[C@@H]1O[C@@H]1O[C@H](CO)[C@H](O)[C@H](O)[C@H]1O` (H-T(X1)VPAAVVVL-OH) showed an Activity of 0.01%.
Compound `CC(=O)N[C@H]1[C@@H](O[C@H](C)[C@H](N)C(=O)N[C@H](C(=O)N2CCC[C@H]2C(=O)N[C@@H](C)C(=O)N[C@@H](C)C(=O)N[C@H](C(=O)N[C@H](C(=O)N[C@H](C(=O)N[C@@H](C)C(=O)N[C@@H](CS)C(=O)O)C(C)C)C(C)C)C(C)C)C(C)C)O[C@H](CO)[C@H](O)[C@@H]1O[C@@H]1O[C@H](CO)[C@H](O)[C@H](O)[C@H]1O` (H-T(X1)VPAAVVVAC-OH) has an Activity of 1%.
Compound `CC(=O)N[C@H]1[C@@H](O[C@H](C)[C@H](N)C(=O)N[C@H](C(=O)N2CCC[C@H]2C(=O)N[C@@H](C)C(=O)N[C@@H](C)C(=O)N[C@@H](C)C(=O)N[C@@H](C)C(=O)N[C@@H](C)C(=O)N[C@@H](C)C(=O)O)C(C)C)O[C@H](CO)[C@H](O)[C@@H]1O[C@@H]1O[C@H](CO)[C@H](O)[C@H](O)[C@H]1O` (H-T(X1)VPAAAAAA-OH) has an Activity of 1%.
In the case of `CC(=O)N[C@H]1[C@@H](O[C@H](C)[C@H](NC(=O)[C@@H](N)Cc2ccc(O)cc2)C(=O)N[C@H](C(=O)N2CCC[C@H]2C(=O)N[C@@H](C)C(=O)N[C@@H](C)C(=O)N[C@H](C(=O)N[C@H](C(=O)N[C@H](C(=O)N[C@@H](C)C(=O)O)C(C)C)C(C)C)C(C)C)C(C)C)O[C@H](CO)[C@H](O)[C@@H]1O[C@@H]1O[C@H](CO)[C@H](O)[C@H](O)[C@H]1O` (H-YT(X1)VPAAVVVA-OH), the Activity is reported as 1%.
For `CC(=O)N[C@H]1[C@@H](OC[C@H](N)C(=O)N[C@H](C(=O)N2CCC[C@H]2C(=O)N[C@@H](C)C(=O)N[C@@H](C)C(=O)N[C@H](C(=O)N[C@H](C(=O)N[C@H](C(=O)N[C@@H](C)C(=O)O)C(C)C)C(C)C)C(C)C)C(C)C)O[C@H](CO)[C@H](O)[C@@H]1O[C@@H]1O[C@H](CO)[C@H](O)[C@H](O)[C@H]1O` (H-S(X1)VPAAVVVA-OH), the Activity was 0.01%.
